Assay results reported in ChEMBL document CHEMBL1155272, “Nucleoside-5'-monophosphates as prodrugs of adenosine A2A receptor agonists activated by ecto-5'-nucleotidase” (J Med Chem, 2009).

How the values were obtained:
[1] = molecular target: Adenosine receptor A2a (Rattus norvegicus, UniProt P30543); experiment: Displacement of [3H]CGS21680 from adenosine A2A receptor in rat brain striatal membrane after 60 mins; format: cell membranes
[2] = molecular target: T1, Adenosine receptor A3 (Homo sapiens, UniProt P0DMS8); experiment: Displacement of [3H]PSB-11 from human recombinant adenosine A3 receptor expressed in CHO cells after 60 mins; format: cell-based
T1 sequence (P0DMS8 whole entry): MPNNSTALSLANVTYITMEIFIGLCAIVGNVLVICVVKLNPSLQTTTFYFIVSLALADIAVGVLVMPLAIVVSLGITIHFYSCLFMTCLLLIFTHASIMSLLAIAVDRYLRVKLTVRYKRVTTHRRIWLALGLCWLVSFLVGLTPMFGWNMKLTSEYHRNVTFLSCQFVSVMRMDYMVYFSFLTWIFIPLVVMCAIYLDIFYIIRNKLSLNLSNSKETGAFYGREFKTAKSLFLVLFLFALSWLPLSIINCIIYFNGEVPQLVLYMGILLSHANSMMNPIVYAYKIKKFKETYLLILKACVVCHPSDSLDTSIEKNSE
Method in brief: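 Membranes from CHO cells expressing human A3 receptor (30–50 μg protein), pretreated 10–15 min with 0.12 IU/mL adenosine deaminase. [3H]PSB-11 1.0 nM, 60 min at rt, 2.5% DMSO final. Six to seven concentrations over 3 log units. At least 2–3 experiments in duplicate.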

[3] = molecular target: T2, Adenosine receptor A1 (Rattus norvegicus, UniProt P25099); experiment: Displacement of [3H]CCPA from adenosine A1 receptor in rat brain cortical membrane after 90 mins
T2 sequence (P25099 whole entry): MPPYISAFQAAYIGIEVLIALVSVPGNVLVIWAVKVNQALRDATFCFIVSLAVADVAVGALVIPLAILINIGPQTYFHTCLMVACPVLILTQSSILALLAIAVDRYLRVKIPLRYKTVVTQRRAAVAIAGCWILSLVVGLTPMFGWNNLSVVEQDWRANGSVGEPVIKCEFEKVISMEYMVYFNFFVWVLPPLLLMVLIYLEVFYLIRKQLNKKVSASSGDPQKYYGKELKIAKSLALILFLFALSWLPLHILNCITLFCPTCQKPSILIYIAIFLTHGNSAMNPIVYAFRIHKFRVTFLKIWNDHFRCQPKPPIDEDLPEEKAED

[4] = Antiinflammatory activity in C57/Bl6 mouse CD4+ T cells assessed as inhibition of anti-CD3/anti-CD28 antibody-stimulated INFgamma production after 18 hrs by ELISA; format: functional, cell-based; conditions: C57/Bl6, T-cell
Method in brief: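 Splenic CD4+ T cells from male C57/Bl6 mice (8–12 wk) were isolated by magnetic CD4 beads, resuspended in Panserin 413, and stimulated on plates coated with 0.4 μg/mL anti-CD3 and 2.5 μg/mL anti-CD28 for 18 h, with compound added together with the antibodies. IFN-γ in the supernatant was measured by ELISA, and EC50 was taken from dose-response curves.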

[5] = Prodrug stability in C57/Bl6 mouse CD4+ T cells expressing ecto-5'-nucleotidase assessed as compound remaining at 10 mM after 18 hrs by LC/MS analysis; format: ADME, cell-based; conditions: t-cell, 10000 µM
Method in brief: (§1)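 Splenic CD4+ T cells (wild-type or ecto-5'-NT knockout C57/Bl6), about 4×10^5 cells in 200 μL, were stimulated with anti-CD3/anti-CD28 for 18 h with prodrug at initial 10, 5 or 2.5 mM. Prodrug and released nucleoside in the supernatant were quantified by LC-MS/MS (C18, water/methanol with 2 mM ammonium acetate, ESI negative MRM). Each is expressed as a percentage of the total.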

[6] = Prodrug stability in C57/Bl6 mouse CD4+ T cells expressing ecto-5'-nucleotidase assessed as compound remaining at 5 mM after 18 hrs by LC/MS analysis; format: ADME, cell-based; conditions: t-cell, 5000 µM; method in brief: as §1
[7] = Prodrug stability in C57/Bl6 mouse CD4+ T cells expressing ecto-5'-nucleotidase assessed as compound remaining at 2.5 mM after 18 hrs by LC/MS analysis; format: ADME, cell-based; conditions: t-cell, 2500 µM; method in brief: as §1
[8] = Prodrug stability in ecto-5'-nucleotidase knockout C57/Bl6 mouse CD4+ T cells assessed as compound remaining at 10 mM after 18 hrs by LC/MS analysis; format: ADME, cell-based; conditions: t-cell, 10000 µM; method in brief: as §1
[9] = Prodrug stability in ecto-5'-nucleotidase knockout C57/Bl6 mouse CD4+ T cells assessed as compound remaining at 5 mM after 18 hrs by LC/MS analysis; format: ADME, cell-based; conditions: t-cell, 5000 µM; method in brief: as §1
[10] = Prodrug stability in ecto-5'-nucleotidase knockout C57/Bl6 mouse CD4+ T cells assessed as compound remaining at 2.5 mM after 18 hrs by LC/MS analysis; format: ADME, cell-based; conditions: t-cell, 2500 µM; method in brief: as §1
[11] = Prodrug stability in C57/Bl6 mouse CD4+ T cells expressing ecto-5'-nucleotidase assessed as formation of 2-(cyclohexylmethylthio)adenosine at 10 mM after 18 hrs by LC/MS analysis; format: ADME, cell-based; conditions: t-cell, 10000 µM, in the assay text read “2-(cyclohexylethylthio)adenosine” for “2-(cyclohexylmethylthio)adenosine”; method in brief: as §1
[12] = Prodrug stability in C57/Bl6 mouse CD4+ T cells expressing ecto-5'-nucleotidase assessed as formation of 2-(cyclohexylmethylthio)adenosine at 2.5 mM after 18 hrs by LC/MS analysis; format: ADME, cell-based; conditions: t-cell, 2500 µM; method in brief: as §1
[13] = Prodrug stability in ecto-5'-nucleotidase knockout C57/Bl6 mouse CD4+ T cells expressing ecto-5'-nucleotidase assessed as formation of 2-(cyclohexylmethylthio)adenosine at 10 mM after 18 hrs by LC/MS analysis; format: ADME, cell-based; conditions: t-cell, 10000 µM; method in brief: as §1
[14] = Prodrug stability in ecto-5'-nucleotidase knockout C57/Bl6 mouse CD4+ T cells expressing ecto-5'-nucleotidase assessed as formation of 2-(cyclohexylmethylthio)adenosine at 5 mM after 18 hrs by LC/MS analysis; format: ADME, cell-based; conditions: t-cell, 5000 µM; method in brief: as §1
[15] = Prodrug stability in ecto-5'-nucleotidase knockout C57/Bl6 mouse CD4+ T cells expressing ecto-5'-nucleotidase assessed as formation of 2-(cyclohexylmethylthio)adenosine at 2.5 mM after 18 hrs by LC/MS analysis; format: ADME, cell-based; conditions: t-cell, 2500 µM; method in brief: as §1
[16] = Prodrug stability in C57/Bl6 mouse CD4+ T cells expressing ecto-5'-nucleotidase assessed as formation of 2-(cyclohexylethylthio)adenosine at 5 mM after 18 hrs by LC/MS analysis; conditions: t-cell, 5000 µM

Adenosine receptor A2a, sequence (P30543 whole entry): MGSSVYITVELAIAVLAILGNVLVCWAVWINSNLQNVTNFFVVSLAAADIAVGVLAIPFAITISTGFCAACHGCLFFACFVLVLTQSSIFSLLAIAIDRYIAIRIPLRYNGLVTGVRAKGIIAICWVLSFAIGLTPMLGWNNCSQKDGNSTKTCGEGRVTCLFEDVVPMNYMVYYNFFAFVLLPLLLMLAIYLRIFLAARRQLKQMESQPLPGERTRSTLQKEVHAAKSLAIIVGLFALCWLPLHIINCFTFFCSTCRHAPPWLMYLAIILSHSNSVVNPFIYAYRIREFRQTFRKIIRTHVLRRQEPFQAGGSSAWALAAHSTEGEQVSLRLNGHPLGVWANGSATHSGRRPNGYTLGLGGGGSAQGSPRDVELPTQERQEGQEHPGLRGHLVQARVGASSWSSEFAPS

SMILES	Ki [1] [nM]	Ki [2] [nM]	Ki [3] [nM]	other results
Nc1nc(SCCC2CCCCC2)nc2c1ncn2[C@@H]1O[C@H](CO)[C@@H](O)[C@H]1O		3640	400	EC50 [4]: 50 nM
C#CCSc1nc(N)c2ncn([C@@H]3O[C@H](CO)[C@@H](O)[C@H]3O)c2n1	2900	6990	555	
Nc1nc(SCCC2OCCO2)nc2c1ncn2[C@@H]1O[C@H](CO)[C@@H](O)[C@H]1O	1160	3450	1140	
Nc1nc(SCCc2ccccc2)nc2c1ncn2[C@@H]1O[C@H](CO)[C@@H](O)[C@H]1O	18.5	1810		
C=CCSc1nc(N)c2ncn([C@@H]3O[C@H](CO)[C@@H](O)[C@H]3O)c2n1	1520	6640	532	
CCCSc1nc(N)c2ncn([C@@H]3O[C@H](CO)[C@@H](O)[C@H]3O)c2n1	1350		1270	
Nc1nc(SCCC2CCCCC2)nc2c1ncn2[C@@H]1O[C@H](COP(=O)(O)O)[C@@H](O)[C@H]1O				EC50 [4]: 5700 nM; Stability [5]: 85%; Stability [6]: 87.2%; Stability [7]: 89.2%; Stability [8]: 94.7%; Stability [9]: 95.3%; Stability [10]: 97.3%; Activity [11]: 15%; Activity [12]: 10.8%; Activity [13]: 5.3%; Activity [14]: 4.7%; Activity [15]: 2.7%; Activity [16]: 12.8%
Nc1nc(SCC2CCCCC2)nc2c1ncn2[C@@H]1O[C@H](CO)[C@@H](O)[C@H]1O	709	1720		
Nc1nc(SC2CCCCC2)nc2c1ncn2[C@@H]1O[C@H](CO)[C@@H](O)[C@H]1O	2480	≥ 10000	139	

Continued, in another order:

Ki [1] [nM]	Ki [2] [nM]	Ki [3] [nM]	SMILES	other results
793	10400	994	Nc1nc(SC2CCCC2)nc2c1ncn2[C@@H]1O[C@H](CO)[C@@H](O)[C@H]1O	
542	2320	256	CCCCCCSc1nc(N)c2ncn([C@@H]3O[C@H](CO)[C@@H](O)[C@H]3O)c2n1	
606	120	927	Nc1nc(SCc2ccccc2)nc2c1ncn2[C@@H]1O[C@H](CO)[C@@H](O)[C@H]1O	
1100	1330	454	Nc1nc(SCCC2COCCO2)nc2c1ncn2[C@@H]1O[C@H](CO)[C@@H](O)[C@H]1O (stereo partly specified)	
